The test system of data set [1] is Mus musculus. The data set can be described thus: Oral bioavailability in ICR mouse peritonitis model infected with methicillin resistant Staphylococcus aureus ATCC 27660 at 10 mg/kg administered as single dose through gavage by UPLC analysis. The class given is ADME, organism-based. The note with it: in vivo. A digest of the protocol:
(§1)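 Female ICR mice, single 10 mg/kg oral gavage in 25% DMSO/55% propylene glycol/20% PBS (2.5 mg/mL); n = 3 per time point; terminal blood 0.5–30 h; plasma protein-precipitated with acetonitrile containing internal standard, quantified by UPLC-UV or MRM against mouse-plasma calibration curve (0–50 μg/mL).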

The subject of data set [2] is Mus musculus. Put plainly: AUC (0 to last) in ICR mouse peritonitis model infected with methicillin resistant Staphylococcus aureus ATCC 27660 at 10 mg/kg, po administered as single dose through gavage measured after 30 hrs by UPLC analysis. The class given is ADME, organism-based. The arrangement: dose 10 mg/kg, time 0 - last, route oral. The note with it: in vivo, 30 h. A digest of the protocol:
as §1

For data set [3], the system named is Mus musculus. The data set can be described thus: AUC (0 to infinity) in ICR mouse peritonitis model infected with methicillin resistant Staphylococcus aureus ATCC 27660 at 10 mg/kg, iv administered as single dose by UPLC analysis. It is filed as ADME, organism-based. Also noted: dose 10 mg/kg, time infinity, route intravenous. The note with it: in vivo.
Data set [4] relates to Mus musculus. Put plainly: AUC (0 to infinity) in ICR mouse peritonitis model infected with methicillin resistant Staphylococcus aureus ATCC 27660 at 10 mg/kg, po administered as single dose through gavage by UPLC analysis. The arrangement: dose 10 mg/kg, route oral, time infinity. The class given is ADME, organism-based. The note with it: in vivo. A digest of the protocol:
as §1

In data set [5] the test system is Mus musculus. Put plainly: Cmax in ICR mouse peritonitis model infected with methicillin resistant Staphylococcus aureus ATCC 27660 at 10 mg/kg, po administered as single dose through gavage measured at 0.5 hrs post dose by UPLC analysis. The class given is ADME, organism-based. Also noted: dose 10 mg/kg, route oral. The note with it: in vivo. The method in brief: as §1

Data set [6] relates to Mus musculus. The data set can be described thus: Tmax in ICR mouse peritonitis model infected with methicillin resistant Staphylococcus aureus ATCC 27660 at 10 mg/kg, po administered as single dose through gavage by UPLC analysis. It is filed as ADME, organism-based. The note with it: in vivo. A digest of the protocol: as §1
Data set [7] has as its system Mus musculus. The data set can be described thus: Clearance in ICR mouse peritonitis model infected with methicillin resistant Staphylococcus aureus ATCC 27660 at 10 mg/kg, iv administered as single dose measured up to 8 hrs by UPLC analysis relative to hepatic blood flow. The class given is ADME, organism-based. The following applies: in vivo. A digest of the protocol:
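Fast PK: female ICR mice (n = 2 per time point) given single tail-vein iv injection at 5, 10 or 20 mg/kg in 25% DMSO/65% propylene glycol/10% water (2.5, 5 or 10 mg/mL); terminal cardiac blood at 5 min, 40 min, 2, 4, 8 h; plasma analysed by UPLC with internal standard calibration.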

The subject of data set [8] is Mus musculus. The data set can be described thus: Volume of distribution in ICR mouse peritonitis model infected with methicillin resistant Staphylococcus aureus ATCC 27660 at 10 mg/kg, iv administered as single dose measured up to 24 hrs by UPLC analysis. It is filed as ADME, organism-based. The note with it: in vivo, 24 h.
The subject of data set [9] is Mus musculus. Put plainly: Terminal half life in ICR mouse peritonitis model infected with methicillin resistant Staphylococcus aureus ATCC 27660 at 10 mg/kg, iv administered as single dose by UPLC analysis. The note with it: in vivo. It is filed as ADME, organism-based.
Data set [10] concerns Mus musculus. The data set can be described thus: Terminal half life in ICR mouse peritonitis model infected with methicillin resistant Staphylococcus aureus ATCC 27660 at 10 mg/kg, po administered as single dose through gavage by UPLC analysis. It is filed as ADME, organism-based. The note with it: in vivo. A digest of the protocol:
as §1

Data set [11] can be described thus: Solubility of compound in water. The class given is physicochemical. The following applies: buffer.
Data set [12] in a line: Plasma concentration in ICR mouse neutropenic thigh model of methicillin-resistant Staphylococcus aureus NRS70 infection at 20 mg/kg, sc tid administered every 8 hrs starting from 1 hr post infection and measured 7 hrs post last dose by UPLC analysis. It is filed as ADME, organism-based. The method in brief: (§2)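 Neutropenic thigh model (cyclophosphamide 200 mg/kg ip, NRS70 im), sc doses at 1, 9 and 17 h; at 24 h cardiac blood and uninfected thigh taken (n = 8 per group); thigh homogenate supernatant and plasma acetonitrile-quenched with internal standard, analysed by UPLC with MRM detection.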

Data set [13] can be described thus: Drug level in uninfected thighs of ICR mouse neutropenic thigh model of methicillin-resistant Staphylococcus aureus NRS70 infection at 20 mg/kg, sc tid administered every 8 hrs starting from 1 hr post infection and measured 7 hrs post last dose by UPLC analysis. It is filed as ADME, organism-based. The note with it: read-out: Drug uptake. The method in brief:
as §2

Data set [14] has as its system Mus musculus. The data set can be described thus: T>MIC in ICR mouse at 10 mg/kg, iv administered as single dose by UPLC analysis.
For data set [15], the system named is Mus musculus. The data set can be described thus: T>MIC in ICR mouse at 10 mg/kg, po administered as single dose through gavage by UPLC analysis.

Turning to `C#Cc1ccc(/C=C/c2nc3ccccc3c(=O)n2-c2cccc(C(=O)[O-])c2)cc1.[Na+]`, the F in the data set on Mus musculus [1] was 37%. This molecule had an AUClast in the data set with Mus musculus [2] of 552 µg·min/mL. Further, the AUC (usually the area under the concentration-time curve, a measure of exposure) in the data set on Mus musculus [3] was found to be 1570 µg·min/mL; with Mus musculus [4], 582 µg·min/mL. Also, the Cmax (as a rule, the peak of the concentration-time curve) in the data set with Mus musculus [5] turned out to be 2700 ng/mL. For the same molecule, the Tmax (as a rule, the time from dosing to the highest level) in the data set on Mus musculus [6] came to 0.5 h. The CL in the data set on Mus musculus [7] is on record as less than 10%. Besides, the Vd – broadly, a proportionality between amount in the body and measured concentration, not a real space – in the data set with Mus musculus [8] is 3.58 L/kg. Moreover, the figures for the “beta t1/2” value with Mus musculus [9] and in the data set on Mus musculus [10] were 6.5 h and 6.6 h, respectively. Also, the solubility (commonly the dissolved amount per volume that the medium holds) in data set [11] was 1500 µg/mL. The concentration at 7 h in data set [12] was 2430 ng/mL; in [13], 220 ng/mL. Further, the “T>MIC” value worked out at 24 h in the data set with Mus musculus [14] and 30 h with Mus musculus [15].

For the origin of these results see ChEMBL document CHEMBL3817745, “Structure-Activity Relationship for the 4(3H)-Quinazolinone Antibacterials” (J Med Chem, 2016).
